One assay deals with MDA-MB-231. Kind of assay: Antiproliferative activity against human MDA-MB-231 cells assessed as cell viability incubated for 96 hrs by MTT assay. It counts as functional, cell-based. To be noted: MDA-MB-231, 96 h. An outline of the steps:
(§1)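 Adherent cells (2000/well) attached overnight, then exposed to compounds at 0.14–100 µM for 96 h in DMEM with 10% FBS. MTT at 0.5 mg/mL for 4 h in the dark, formazan dissolved in DMSO, absorbance at 570 nm. Compounds were freshly prepared in DMSO, with DMSO below 1%.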
For orientation: Formazan colour is commonly taken as a measure of viable cells.

A further assay concerns MDA-MB-468. Kind of assay: Antiproliferative activity against human MDA-MB-468 cells assessed as cell viability incubated for 96 hrs by MTT assay. It is filed as functional, cell-based. To be noted: MDA-MB-468, 96 h. An outline of the steps: as §1
The next assay deals with MCF7. As to the kind of experiment: Antiproliferative activity against human MCF7 cells assessed as cell viability incubated for 96 hrs by MTT assay. The following applies: MCF7, 96 h. It counts as functional, cell-based. An outline of the steps:
as §1

Assay [1] can be described thus: Antiproliferative activity against human P493-6 cells expressing MYC assessed as inhibition of cell proliferation incubated for 96 hrs by cell titer glo assay. To be noted: P493-6, 96 h. It is filed as functional, cell-based. In outline: (§2)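 P493-6 cells (3000/well, RPMI) were seeded overnight at 37 °C, then given compounds at final 0.14–100 µM for 96 h. MYC-off cells were pretreated with 0.1 µg/mL tetracycline for 72 h. Read-out was CellTiter-Glo luminescence after equilibration to room temperature. IC50 was determined in high-MYC and MYC-off cells.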

Assay [2] can be described thus: Antiproliferative activity against tetracycline-treated human P493-6 cells expressing MYC assessed as inhibition of cell proliferation incubated for 96 hrs by cell titer glo assay. It is filed as functional, cell-based. To be noted: P493-6, 96 h. In outline:
as §2
In general terms: In ATP-based viability assays light output follows the ATP content of the culture.

A short description of assay [3]: Selectivity index, ratio of IC50 for antiproliferative activity against tetracycline-treated human P493-6 cells expressing MYC assessed as inhibition of cell proliferation to IC50 for antiproliferative activity against human P493-6 cells expressing MYC assessed as inhibition of cell proliferation. It is filed as functional. In outline:
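MYC-off P493-6 cells obtained by 72 h pretreatment with 0.1 µg/mL tetracycline and compared with untreated MYC-high cells. Cells seeded at 3000 per 100 uL, held overnight at 37 °C, then treated at 0.14–100 uM final for 96 h. Viability read by CellTiter-Glo luminescence. IC50 values determined in both states and compared as a selectivity index.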

Assay [4] relates to P493-6. Kind of assay: Antiproliferative activity against human P493-6 cells expressing MYC assessed as inhibition of cell proliferation at 25 uM incubated for 96 hrs by cell titer glo assay. It is filed as functional, cell-based. An outline of the steps: (§3)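 P493-6 cells, either untreated (high MYC) or MYC-off after 0.1 µg/mL tetracycline for 72 h, were exposed to 25 µM for 96 h. Read-out was % survival by CellTiter-Glo luminescence. Mean ± SD, n = 6, unpaired t-test.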

Assay [5] relates to P493-6. Kind of assay: Antiproliferative activity against tetracycline-treated human P493-6 cells expressing MYC assessed as inhibition of cell proliferation at 25 uM incubated for 96 hrs by cell titer glo assay. It is filed as functional, cell-based. An outline of the steps: as §3
The target of assay [6] is T1, c-Myc/c-Max (Homo sapiens) (UniProt P01106+P61244). Kind of assay: Disruption of MYC-MAX interaction in human MDA-MB-468 cells assessed as reduction in myc level at 25 uM. It counts as cell-based.
T1 sequence (P01106 whole entry): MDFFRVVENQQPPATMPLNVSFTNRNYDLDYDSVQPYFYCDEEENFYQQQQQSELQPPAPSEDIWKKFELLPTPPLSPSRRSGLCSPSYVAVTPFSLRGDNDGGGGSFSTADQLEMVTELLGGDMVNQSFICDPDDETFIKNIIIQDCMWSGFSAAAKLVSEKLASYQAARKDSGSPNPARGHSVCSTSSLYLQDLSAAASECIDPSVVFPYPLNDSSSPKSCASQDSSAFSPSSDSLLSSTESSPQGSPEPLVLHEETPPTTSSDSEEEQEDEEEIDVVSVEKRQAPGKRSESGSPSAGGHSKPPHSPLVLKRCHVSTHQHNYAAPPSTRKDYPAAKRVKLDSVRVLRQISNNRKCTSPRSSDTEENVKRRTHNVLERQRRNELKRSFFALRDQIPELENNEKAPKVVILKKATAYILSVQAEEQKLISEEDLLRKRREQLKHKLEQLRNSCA
T1 sequence (P61244 2-160 partner limits assumed): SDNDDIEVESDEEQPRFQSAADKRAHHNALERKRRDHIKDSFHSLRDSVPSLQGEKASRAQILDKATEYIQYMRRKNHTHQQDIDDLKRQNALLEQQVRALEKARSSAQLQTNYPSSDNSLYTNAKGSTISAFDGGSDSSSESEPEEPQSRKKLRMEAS
Assay [7] has as its target T1, c-Myc/c-Max (Homo sapiens). Kind of assay: Disruption of MYC-MAX interaction in human P493-6 cells assessed as reduction in myc level at 25 uM. It is filed as cell-based.
A short description of assay [8]: Induction of apoptosis in human P493-6 cells assessed as viable cells at 25 uM incubated for 24 hrs by Annexin V/PI staining based flow cytometry analysis (reference value: 90.8%). It is filed as functional. The following applies: read-out: Activity. A general note: Flow cytometry measures light scatter and fluorescence of single cells or particles in a stream.

A short description of assay [9]: Induction of apoptosis in human P493-6 cells assessed as early apoptotic cells at 25 uM incubated for 24 hrs by Annexin V/PI staining based flow cytometry analysis (reference value: 2.52 %). It is filed as functional.
The nature of assay [10]: Induction of apoptosis in human P493-6 cells assessed as late apoptotic cells at 25 uM incubated for 24 hrs by Annexin V/PI staining based flow cytometry analysis (reference value: 6.52 %). It counts as functional.
Assay [11] is described as follows: Induction of apoptosis in human P493-6 cells assessed as necrotic cells at 25 uM incubated for 24 hrs by Annexin V/PI staining based flow cytometry analysis (reference value: 0.11 %). It is filed as functional.

Seven compounds from ChEMBL document CHEMBL6115033, “Discovery of a Pyrazolopyridinone-Based MYC Inhibitor That Selectively Engages Intracellular c-MYC and Disrupts MYC-MAX Heterodimerization” (J Med Chem, 2025) can be followed below.

pIC50: −log10 of the molar value. Activity calls are given as the source filed them. The rule behind the calls is not given here. Where only a bound is given, the exact number is not on record here.

As usually defined, the pIC50 is −log10 of the IC50, conventionally taken in molar units. `COc1ccc(-n2nc(-c3ccc(C)cc3)c3cc(C#N)c(=O)[nH]c32)cc1`: the pIC50 with MDA-MB-231 is 5.01; with MDA-MB-468 it was 5.10; in the assay with MCF7, 5.03; in assay [1] it was 4.29; in [2] it was 4.12. In addition, the “Ratio IC50” value in assay [3] is reported as 1.5.

For `N#Cc1cc2c(-c3ccc(F)cc3)nn(-c3ccc(F)cc3)c2[nH]c1=O`, the pIC50 in the assay with MDA-MB-231 is less than 4.00; with MDA-MB-468 it was 4.10; in the assay on MCF7, 5.03; in assay [1], less than 4.00; in [2], less than 4.00.

For `N#Cc1cc2c(-c3ccc(Br)cc3)nn(-c3ccccc3)c2[nH]c1=O`, the pIC50 in the assay on MDA-MB-231 was 5.26; in the assay with MDA-MB-468, 4.88; with MCF7, 4.91; in assay [1] it was 4.81; in assay [2], 4.44. Moreover, the “Ratio IC50” value in assay [3] is on record as 2.3. For the same compound, the outcome (in the assay with P493-6 [4]; in the assay with P493-6 [5]; in assay [6]; in assay [7]) was Active.

Consider `COc1ccc(-c2nn(-c3ccccc3)c3[nH]c(=O)c(C#N)cc23)cc1`, for which the pIC50 was 4.42 with MDA-MB-231; 4.48 in the assay on MDA-MB-468; 4.78 with MCF7; 4.68 in assay [1]; less than 4.00 in assay [2]. Further, in assay [3], the “Ratio IC50” value is more than 4.

Take `Cc1ccc(-c2nn(-c3ccc(Cl)cc3)c3[nH]c(=O)c(C#N)cc23)cc1`: the negative-log IC50 (pIC50) in the assay with MDA-MB-231 was 4.23; in the assay with MDA-MB-468, 4.15; with MCF7, less than 4.00.

Turning to `CCc1ccc(/C=C2/SC(=S)NC2=O)cc1`, the pIC50 with MDA-MB-231 is 4.35; with MDA-MB-468, 4.40; in assay [1] it was 4.45; in assay [2] it was 4.23. For the same compound, the “Ratio IC50” value in assay [3] was found to be 1.7. In addition, the viability at 25 µM in assay [8] worked out at 89.3%. In addition, the Activity in [9] came to 2.54%; in assay [10], 8.06%; in [11], 0.062%.

`Cc1ccc(-c2nn(-c3ccccc3)c3[nH]c(=O)c(C#N)cc23)cc1`: the pIC50 is 4.46 with MDA-MB-231; 4.49 in the assay with MDA-MB-468; 4.69 in the assay with MCF7; 4.68 in assay [1]; 4.29 in assay [2]. For the same compound, the “Ratio IC50” value in assay [3] came out at 2.4.
